Measured values taken from ChEMBL document CHEMBL1122302, “2-Benzazepines. 2. Thiazolo[5,4-d][2]benzazepines” (J Med Chem, 1983).

Key:
[1] = Prevention of metrazole induced convulsions in the antimetrazole test.; format: functional; conditions: Mus musculus
How it was run: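 Test compound given as a suspension in 5% acacia to three male CF-1 animals per dose level; metrazole 70 mg/kg iv 1 h later.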

[2] = molecular target: GABA-A receptor; anion channel; experiment: In vitro displacement of [3H]diazepam from GABA-A benzodiazepine receptor; format: protein-complex assay

Compound	ED50 [1] [mg/kg]	IC50 [2] [nM]
Cc1nc2c(s1)CN=C(c1ccccc1)c1cc(Cl)ccc1-2	63	32
Cc1nc2c(s1)CN=C(c1ccccc1Cl)c1cc(Cl)ccc1-2	50	4.1
Nc1nc2c(s1)CN=C(c1ccccc1Cl)c1cc(Cl)ccc1-2	9.3	1.6
Nc1nc2c(s1)CN=C(c1ccccc1)c1cc(Cl)ccc1-2	7.4	10.5
Cc1nc2c(s1)CN=C(c1ccccc1F)c1cc(Cl)ccc1-2	30	7.8
CN1C(=O)CN=C(c2ccccc2)c2cc(Cl)ccc21 [DIAZEPAM]	1	–
Nc1nc2c(s1)CN=C(c1ccccc1F)c1cc(Cl)ccc1-2	7.7	2.8
